Laboratory results from ChEMBL document CHEMBL1143135, “A structure-activity relationship study and combinatorial synthetic approach of C-terminal modified bifunctional peptides that are delta/mu opioid receptor agonists and neurokinin 1 receptor antagonists” (J Med Chem, 2008).

Experiments:
[1] = molecular target: Substance-P receptor (Rattus norvegicus) (UniProt P14600); assay: Displacement of [3H]substance P from rat NK1 receptor expressed in CHO cells at 1 uM; format: cell-based
Substance-P receptor = Substance-P receptor (Homo sapiens, UniProt P25103); assay: Displacement of [3H]substance P from human NK1 receptor expressed in CHO cells; format: cell-based
Sequence of Substance-P receptor (P25103 whole entry): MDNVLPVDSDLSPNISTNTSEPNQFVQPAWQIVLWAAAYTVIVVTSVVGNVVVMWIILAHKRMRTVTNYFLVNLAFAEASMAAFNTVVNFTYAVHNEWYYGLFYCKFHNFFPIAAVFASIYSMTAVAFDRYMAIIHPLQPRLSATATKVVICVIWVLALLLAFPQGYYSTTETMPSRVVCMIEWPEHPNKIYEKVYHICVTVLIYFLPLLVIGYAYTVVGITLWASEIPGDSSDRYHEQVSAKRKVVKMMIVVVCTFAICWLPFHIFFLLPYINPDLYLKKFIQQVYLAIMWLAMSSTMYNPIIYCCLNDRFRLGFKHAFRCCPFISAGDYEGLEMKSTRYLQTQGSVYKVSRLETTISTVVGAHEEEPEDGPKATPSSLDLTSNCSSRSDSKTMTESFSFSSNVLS

[2] = Lipophilicity, log D at pH 7.4; format: physicochemical; details: buffer
Procedure, shortened: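 2 mg peptide in 500 µL 0.05 M HEPES/0.1 M NaCl, pH 7.4, shaken with 500 µL 1-octanol for 12 h at rt. Phases separated by centrifugation and each phase analysed by HPLC at 230 nm.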

[3] = molecular target: Substance-P receptor (Cavia porcellus) (UniProt P30547); assay: Antagonist activity at NK1 receptor in Hartley guinea pig isolated ileum assessed as inhibition of substance P-induced muscle contraction; format: functional, tissue-based
Sequence of Substance-P receptor (Cavia porcellus) (P30547 whole entry): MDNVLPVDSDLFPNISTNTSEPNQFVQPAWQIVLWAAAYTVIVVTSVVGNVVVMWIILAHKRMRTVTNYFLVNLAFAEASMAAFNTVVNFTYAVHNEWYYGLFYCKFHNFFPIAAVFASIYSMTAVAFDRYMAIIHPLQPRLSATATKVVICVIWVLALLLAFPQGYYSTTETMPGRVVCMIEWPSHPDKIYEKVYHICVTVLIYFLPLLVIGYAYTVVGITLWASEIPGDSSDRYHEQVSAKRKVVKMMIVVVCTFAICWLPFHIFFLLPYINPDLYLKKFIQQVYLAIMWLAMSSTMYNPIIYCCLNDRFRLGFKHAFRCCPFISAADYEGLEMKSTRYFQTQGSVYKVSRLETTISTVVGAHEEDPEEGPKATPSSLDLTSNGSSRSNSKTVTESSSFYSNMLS
Procedure, shortened: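 Guinea pig ileum LMMP preparation in 1 µM naloxone. Full substance P concentration–response curves run with and without test compound; maximal substance P peak taken as 100%. Ke is the antagonist concentration that halves substance P activity, from at least four tissues.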

[4] = molecular target: Substance-P receptor (Rattus norvegicus) (UniProt P14600); assay: Displacement of [3H]substance P from rat NK1 receptor expressed in CHO cells; format: cell-based

Sequence of Substance-P receptor (Rattus norvegicus) (P14600 whole entry): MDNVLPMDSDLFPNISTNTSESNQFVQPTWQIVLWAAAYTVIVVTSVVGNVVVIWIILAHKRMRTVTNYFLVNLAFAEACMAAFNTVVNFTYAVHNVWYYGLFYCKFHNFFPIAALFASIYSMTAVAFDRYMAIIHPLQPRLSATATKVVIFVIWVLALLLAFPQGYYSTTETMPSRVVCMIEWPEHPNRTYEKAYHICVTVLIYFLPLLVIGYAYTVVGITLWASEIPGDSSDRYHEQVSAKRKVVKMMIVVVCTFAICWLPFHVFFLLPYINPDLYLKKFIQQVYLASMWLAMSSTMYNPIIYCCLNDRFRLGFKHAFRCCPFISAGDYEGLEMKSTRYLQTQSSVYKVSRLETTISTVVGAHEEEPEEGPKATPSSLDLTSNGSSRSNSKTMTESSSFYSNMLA

Q: What does the source list for CC(C)C[C@H](NC(=O)[C@@H]1CCCN1C(=O)[C@H](Cc1ccccc1)NC(=O)CNC(=O)[C@@H](C)NC(=O)[C@@H](N)Cc1ccc(O)cc1)C(=O)N[C@@H](Cc1c[nH]c2ccccc12)C(=O)NCc1ccccc1?
A: inhibition [1]: 30%; logIC50 (Substance-P receptor): -7.5; logD [2]: 3.3; Ke [3]: 26 nM

Q: With CC(C)C[C@H](NC(=O)[C@@H]1CCCN1C(=O)[C@H](Cc1ccccc1)NC(=O)CNC(=O)[C@@H](C)NC(=O)[C@@H](N)Cc1ccc(O)cc1)C(=O)N[C@@H](Cc1c[nH]c2ccccc12)C(=O)N(C)Cc1cc(C(F)(F)F)cc(C(F)(F)F)c1 as the molecule, how does the logIC50 (Substance-P receptor) read?
A: The logIC50 was -8.5.

Q: And the logIC50 [4]?
A: Its logIC50 is -7.7.

Q: Which logIC50 (Substance-P receptor) does the source give for CC(C)C[C@H](NC(=O)[C@@H]1CCCN1C(=O)[C@H](Cc1ccccc1)NC(=O)CNC(=O)[C@@H](C)NC(=O)[C@@H](N)Cc1ccc(O)cc1)C(=O)N[C@@H](Cc1c[nH]c2ccccc12)C(=O)NCc1cc(C(F)(F)F)cc(C(F)(F)F)c1 here?
A: The logIC50 was -8.9.

Q: What about the logIC50 [4] of the same molecule?
A: The logIC50 was -7.

Q: Which inhibition [1] does the source give for CC(C)C[C@H](NC(=O)[C@@H]1CCCN1C(=O)[C@H](Cc1ccccc1)NC(=O)CNC(=O)[C@@H](C)NC(=O)[C@@H](N)Cc1ccc(O)cc1)C(=O)N[C@@H](Cc1c[nH]c2ccccc12)C(=O)N(C)Cc1ccccc1 here?
A: The inhibition was 33%.

Q: And the logIC50 (Substance-P receptor)?
A: The logIC50 was -8.5.

Q: What about the logD [2] of the same molecule?
A: Its logD is 3.5.

Q: Which logIC50 (Substance-P receptor) does the source give for CC(C)C[C@H](NC(=O)[C@@H]1CCCN1C(=O)[C@H](Cc1ccccc1)NC(=O)CNC(=O)[C@@H](C)NC(=O)[C@@H](N)Cc1ccc(O)cc1)C(=O)N[C@@H](Cc1c[nH]c2ccccc12)C(=O)OCc1ccccc1 here?
A: The logIC50 was -6.7.

Q: What about the logD [2] of the same molecule?
A: Its logD is 3.8.

Q: What about the logIC50 [4] of the same molecule?
A: Its logIC50 is -6.1.

Q: With CC(C)C[C@H](NC(=O)[C@@H]1CCCN1C(=O)[C@H](Cc1ccccc1)NC(=O)CNC(=O)[C@@H](C)NC(=O)[C@@H](N)Cc1ccc(O)cc1)C(=O)N[C@@H](Cc1c[nH]c2ccccc12)C(=O)OCc1cc(C(F)(F)F)cc(C(F)(F)F)c1 as the molecule, how does the Ki (Substance-P receptor) read?
A: Its Ki is 0.046 nM.

Q: What about the logIC50 (Substance-P receptor) of the same molecule?
A: Its logIC50 is -10.

Q: And the logIC50 [4]?
A: Its logIC50 is -8.3.

Q: What about the Ke [3] of the same molecule?
A: The Ke was 3.6 nM.
